Screens (PubChem)
TRPC6 inh: blocks the mouse TRPC6 cation channel; Q61143; HEK293-TRPC6, membrane potential dye, ACh-evoked depolarization; stronger effect = lower value; B-score at 10 µM; 1.1% of 310,000 active;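 active means B-score under library mean minus 3 SD, initial fluorescence not abnormally high, positive integrated signal ratio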;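 further: B-score derived from integrated fluorescence ratio over the kinetic read; more negative B-score means stronger inhibition of depolarization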
TRPC4 PAM: allosteric potentiators of mouse TRPC4 channel; Q9QUQ5; HEK293 TRPC4beta/mu-opioid, DAMGO EC20, Fluo-4 Ca2+ flux; stronger effect = higher value; B-score at 10 µM; 0.42% of 310,000 active;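 active means B-score of calcium response area above 5 SD of library B-scores, with initial fluorescence ratio within 5 SD of library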;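 further: B-score of integrated fluorescence ratio over time as area under calcium response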
Target sequence (Q9QUQ5 whole entry, looked up): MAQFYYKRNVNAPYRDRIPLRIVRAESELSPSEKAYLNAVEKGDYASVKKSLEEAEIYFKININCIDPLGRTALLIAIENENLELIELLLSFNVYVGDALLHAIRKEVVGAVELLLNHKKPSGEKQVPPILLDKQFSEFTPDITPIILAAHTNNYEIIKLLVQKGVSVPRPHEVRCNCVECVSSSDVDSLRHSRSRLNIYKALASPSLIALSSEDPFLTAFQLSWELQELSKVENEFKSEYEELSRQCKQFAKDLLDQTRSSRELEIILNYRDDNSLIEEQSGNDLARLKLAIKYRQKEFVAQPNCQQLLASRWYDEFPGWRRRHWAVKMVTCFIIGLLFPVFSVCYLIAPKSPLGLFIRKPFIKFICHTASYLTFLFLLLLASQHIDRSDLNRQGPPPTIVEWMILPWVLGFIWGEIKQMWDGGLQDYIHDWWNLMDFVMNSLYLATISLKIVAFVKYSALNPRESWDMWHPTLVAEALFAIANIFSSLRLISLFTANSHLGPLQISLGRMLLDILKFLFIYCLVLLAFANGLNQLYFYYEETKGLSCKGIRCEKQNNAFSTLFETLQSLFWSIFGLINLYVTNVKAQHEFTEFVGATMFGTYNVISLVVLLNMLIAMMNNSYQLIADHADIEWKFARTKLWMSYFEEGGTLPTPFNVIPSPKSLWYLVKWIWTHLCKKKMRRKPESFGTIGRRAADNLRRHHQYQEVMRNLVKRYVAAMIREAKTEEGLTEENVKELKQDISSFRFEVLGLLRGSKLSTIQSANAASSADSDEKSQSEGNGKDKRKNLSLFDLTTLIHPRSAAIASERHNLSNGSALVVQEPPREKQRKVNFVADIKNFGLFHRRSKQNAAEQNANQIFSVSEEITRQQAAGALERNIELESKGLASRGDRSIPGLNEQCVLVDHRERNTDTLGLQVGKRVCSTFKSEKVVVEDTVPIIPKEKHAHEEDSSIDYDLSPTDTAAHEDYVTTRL
TRPC4 block: inhibitors of mouse TRPC4 channel | HEK293 TRPC4beta/mu-opioid, DAMGO-evoked Fluo4 calcium flux; stronger effect = lower value | AID 2247 | Q9QUQ5 | 0.39% of 300,000 active | B-score at 10 µM;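 active means B-score over 3 SD under the library average, no early fluorescence shift, positive overall ratio signal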
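Signal: kinetic Fluo4 fluorescence imaging of calcium influx. Material: stable TRPC4beta/mu-opioid receptor HEK293 cells. Probe or stimulus: DAMGO in two steps, submaximal then maximal.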
TRPC6 act: activates the mouse TRPC6 cation channel. HEK293-TRPC6 membrane potential dye fluorescence; stronger effect = higher value. Q61143. 0.13% of 310,000 active. B-score at 10 µM;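 active means B-score of the integrated fluorescence ratio above library mean plus 3 SD, and starting fluorescence ratio within library mean plus 5 SD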;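 further: higher score means more depolarization so channel activation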
TRPC4 act: activators of mouse TRPC4 channel; Q9QUQ5; HEK293 TRPC4beta/mu-opioid, Fluo4 calcium fluorescence; stronger effect = higher value; B-score at 10 µM; 0.49% of 310,000 active; AID 2237;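 active means B-score above 5 SD of library B-scores, and initial fluorescence ratio not above library mean plus 5 SD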;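 further: positive B-score marks a calcium rise read as TRPC4 activation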
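Material: TRPC4beta and mu-opioid receptor HEK293 stable cells | Incubation: 45 min room-temperature Fluo4 loading, 110 s read | Detection: Kinetic Fluo4 calcium fluorescence | Measure: Integrated baseline-normalised fluorescence ratio, converted to per-well B score | Benchmarks: Low control buffer alone, high control maximal DAMGO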
* hit, by the source's call; i = inactive. This is a sample that favours compounds with a hit; in the whole collection about 2.3% have one here.

SMILES	TRPC6 inh	TRPC4 PAM	TRPC4 block	TRPC6 act	TRPC4 act
CCC(C)(C)NC(=O)CN(C(=O)CCC(=O)Nc1nccs1)c1cccc(C)c1C	i	i	i	i	i
Cc1cc(/C=C2/C(=N)N3C(=NC2=O)SN=C3S(C)(=O)=O)c(C)n1-c1ccccc1F	i	i	-6*	i	i
CN(C)CCCN(C(=O)c1ccc(S(=O)(=O)N2CCOCC2)cc1)c1nc2ccc(F)cc2s1	i	i	i	i	57*
CN(C)C(CNC(=O)Cc1cccc(C(F)(F)F)c1)c1ccco1 (stereo not drawn)	i	i	i	i	90*
COc1ccc(-c2cn(CCC(=O)NCc3ccc(C)cc3)c(CCN)n2)cc1	i	i	i	i	i
C(=N\Nc1nc2ccccc2[nH]1)/c1cccc2nccnc12	i	i	i	i	i
CN(C)CCOc1cccc(Cl)c1	i	i	i	i	i
CCCOc1ccc(C(=O)NNC(=S)NC(=O)c2ccco2)cc1	i	i	i	i	217*
CNC(=O)C(=O)NCC1OCCCN1S(=O)(=O)c1ccc(F)cc1C (stereo not drawn)	i	i	i	i	i
CCCNC(=O)c1c[nH]c2ccc(S(=O)(=O)N(C)c3ccc(OCC)cc3)cc2c1=O	i	i	i	i	i
Cc1ccc(NC(=S)N2CCN(Cc3ccccc3)CC2)c(C)c1	i	i	i	i	i
C#CC[N+]1(CC#Cc2cccc(C)c2)CCCCC1	i	i	i	i	i
CCc1ccc(NC(=O)CSc2nc(=O)n(CCN(C)C)c3c2CCCC3)cc1	i	i	i	i	i
NS(=O)(=O)c1ccc(CCNCc2ccccc2OCc2ccc(F)cc2)cc1	i	i	-6*	i	i
Cc1ccc(S(=O)(=O)N2C(=O)/C(=C3\SC(=S)NC3=O)c3ccccc32)cc1	i	i	i	i	i
S=C(NC1CCCCC1)N1CCN(C/C=C/c2ccccc2)CC1	i	i	i	i	i
Cc1cc2[nH]c3ccccc3c2c(C)n1	i	i	-7*	i	i
COc1cccc(CNC(=O)CCC2CCCN(Cc3cc(Cl)ccc3O)C2)c1 (stereo not drawn)	i	i	-7*	i	i
CSc1nc(SCC(=O)NCc2ccco2)c2c3c(sc2n1)CN(C)CC3	i	i	i	i	i
O=C1/C(=C/c2ccc(F)c(F)c2)CSc2sccc21	i	i	i	i	i
CC1CCCCN1CCCNC(=O)c1nn(C)c2c1CSc1ccccc1-2 (stereo not drawn)	i	i	-7*	i	i
CC1CC(C)CN(CCCNC(=O)C2CCCN(c3ncnc4c3nc3n4CCCCC3)C2)C1 (stereo not drawn)	i	18*	i	i	i
Cc1cccc2cc(CN(CCCN(C)C)C(=S)NCCc3ccccc3)c(=O)[nH]c12	i	i	-6*	i	i
O=C(O)CCc1cc(I)c(Oc2ccc(O)c(I)c2)c(I)c1	i	i	i	i	59*
CCOC(=O)C1=C(COC(=O)c2ccc(OC)c(OC)c2OC)NC(=O)NC1C (stereo not drawn)	i	i	i	i	i
SMILES	TRPC6 inh	TRPC4 PAM	TRPC4 block	TRPC6 act	TRPC4 act
NC(=O)c1ccc(Oc2ccc3c(c2)CCC3)c([N+](=O)[O-])c1	i	24*	i	i	i
COc1ccc(-c2ccccc2NC(=O)C2CCCN(Cc3ccc(C)o3)C2)cc1 (stereo not drawn)	i	i	i	i	i
CCCCCCCCCCOC(=O)Cn1c(COc2ccccc2C)[n+](C)c2ccccc21	i	i	-6*	i	i
COc1cccc(CNc2cnc3ccccc3c2)c1O	i	i	i	i	i
Cc1c(Br)c([N+](=O)[O-])nn1CC(=O)N1CCc2ccccc2C1	i	i	i	i	i
Clc1ccc(OCCCN2CCCC2)cc1Cl	i	11*	i	i	i
COc1cc(CNc2ncn[nH]2)ccc1OCc1cccc(C)c1	i	i	i	i	i
O=C(Nc1nnc(-c2ccccc2)o1)c1ccc(Cl)cc1	i	i	i	i	48*
O=S(=O)(CCNCc1cccs1)c1ccc(Cl)cc1	i	i	i	i	i
O=c1c2ccccc2[nH]c(=S)n1CCN1CCCC1	i	i	i	i	i
OCC1(Cc2ccc(Cl)cc2)CCN(Cc2ccccc2F)CC1	i	i	-6*	i	i
N=c1c(C(=O)NCCc2ccccc2)cc2c(=O)n3ccccc3nc2n1CC1CCCO1 (stereo not drawn)	-5.1*	i	i	i	i
c1csc(-c2nc3ccccn3c2NC2CCCCC2)c1	i	i	i	i	i
CN(C)C(CNc1ncnc2sc3c(c12)CCCCC3)c1ccco1 (stereo not drawn)	i	i	i	i	76*
Cc1cc(C)nc(/N=C(\N)Nc2ccc(OCc3ccccc3)cc2)n1	i	i	i	i	61*
Clc1ccc(CN2C3=NCCCN3c3ccccc32)cc1Cl	i	i	-6*	i	i
O=S(=O)(c1ccccc1)c1nnn2c1nc(NC1CCN(Cc3ccccc3)CC1)c1cc(Cl)ccc12	i	i	-6*	i	148*
Clc1ccc2c(c1)-c1nnc(Br)n1-c1ccccc1S2	i	i	-6*	i	i
COc1ccc(C(CNc2ncnc3sccc23)N(C)C)cc1OC (stereo not drawn)	i	i	i	i	45*
c1csc(-c2nc(NCC3CCCO3)c3ccccc3n2)c1 (stereo not drawn)	i	i	-8*	i	i
O=S(=O)(NCC1(N2CCOCC2)CCCCC1)c1ccc(F)c(F)c1F	i	i	i	i	i
O=C(NCc1ccc2c(c1)OCO2)c1ccc2c(c1)N(Cc1c(F)cccc1Cl)C(=O)CS2	i	i	i	i	i
COc1ccc(C(=O)Nc2nc(-c3cccs3)cs2)cc1	i	i	-7*	i	i
CC(CNC(=O)c1ccc(OC2CCN(Cc3ccccn3)CC2)cc1)c1ccccc1 (stereo not drawn)	i	i	i	i	i
